Series [1] has as its system Mus musculus. Description: Toxicity in female CDF1 mouse allografted with mouse P388 cells assessed as animal survival at 400 mg/kg, ip administered daily for 9 days as saline with Tween-80 solution starting 24 hrs after tumor inoculation. Format: organism-based. Set-up: dose 400 mg/kg, route intraperitoneal. The note with it: in vivo. In short, it runs like this:
(§1)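 P-388 leukemia ascitic fluid implanted ip. Compound dosed ip in saline with Tween-80 vehicle, once daily for nine doses from 24 h after tumor inoculation. Acute toxicity scored as toxicity-day survivors per group. Survival was followed up to 30 days, with 30-day survival counted as "cure". Follows NCI screening protocols.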

In series [2] the test system is P388. Description: Antitumor activity against mouse P388 cells allografted in female CDF1 mouse assessed as disease cures by measuring 30-days host survival at 400 mg/kg, ip administered daily for 9 days as saline with Tween-80 solution starting 24 hrs after tumor inoculation relative to control. Conditions: route intraperitoneal. The series is classed as functional. In short, it runs like this: (§2)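 P388 ascitic cell inoculum given ip to CDF1 mice of the sex in each line. Nine daily ip doses in saline with Tween-80 as vehicle, starting 24 h after inoculation. Median survival time expressed as %T/C (>125 significant); "cure" defined as 30-day survival.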

Series [3] relates to Mus musculus. Nature of the series: Toxicity in female CDF1 mouse allografted with mouse P388 cells assessed as animal survival at 100 mg/kg, ip administered daily for 9 days as saline with Tween-80 solution starting 24 hrs after tumor inoculation. The series is classed as organism-based. Set-up: dose 100 mg/kg, route intraperitoneal. The note with it: in vivo. In short, it runs like this: as §1

In series [4] the test system is Mus musculus. Description: Toxicity in female CDF1 mouse allografted with mouse P388 cells assessed as animal survival at 200 mg/kg, ip administered daily for 9 days as saline with Tween-80 solution starting 24 hrs after tumor inoculation. Format: organism-based. Also noted: dose 200 mg/kg, route intraperitoneal. Conditions: in vivo. The procedure, abridged:
as §1

Series [5] deals with Mus musculus. Nature of the series: Toxicity in female CDF1 mouse allografted with mouse P388 cells assessed as animal survival at 13.5 mg/kg, ip administered daily for 9 days as saline with Tween-80 solution starting 24 hrs after tumor inoculation. Format: organism-based. Set-up: dose 13.5 mg/kg, route intraperitoneal. Conditions: in vivo. The procedure, abridged: as §1
Series [6] deals with P388. Nature of the series: Antitumor activity against mouse P388 cells allografted in female CDF1 mouse assessed as disease cures by measuring 30-days host survival at 27 mg/kg, ip administered daily for 9 days as saline with Tween-80 solution starting 24 hrs after tumor inoculation relative to control. The series is classed as functional. The note with it: route intraperitoneal. In short, it runs like this: as §2

In series [7] the test system is P388. Nature of the series: Antitumor activity against mouse P388 cells allografted in female CDF1 mouse assessed as change in body weight at 13.5 mg/kg, ip administered daily for 9 days as saline with Tween-80 solution starting 24 hrs after tumor inoculation. Conditions: route intraperitoneal. Format: functional. The procedure, abridged:
(§3)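 Ascitic fluid carrying P388 cells was inoculated ip. Compound was given ip in nine daily doses, starting 24 h after inoculation, in Klucel (hydroxypropylcellulose) suspension or in saline with Tween-80. Body-weight difference (treated minus control) was recorded on day 5. Survival was scored as %T/C of median survival time, and 30-day survival counted as cure.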

Series [8] relates to P388. Description: Antitumor activity against mouse P388 cells allografted in female CDF1 mouse assessed as change in body weight at 200 mg/kg, ip administered daily for 9 days as saline with Tween-80 solution starting 24 hrs after tumor inoculation. Format: functional. The note with it: route intraperitoneal. The procedure, abridged: as §3
Series [9] relates to P388. Description: Antitumor activity against mouse P388 cells allografted in female CDF1 mouse assessed as disease cures by measuring 30-days host survival at 200 mg/kg, ip administered daily for 9 days as saline with Tween-80 solution starting 24 hrs after tumor inoculation relative to control. Format: functional. Conditions: route intraperitoneal. The procedure, abridged: as §2

Series [10] deals with Mus musculus. Nature of the series: Toxicity in female CDF1 mouse allografted with mouse P388 cells assessed as animal survival at 54 mg/kg, ip administered daily for 9 days as saline with Tween-80 solution starting 24 hrs after tumor inoculation. The series is classed as organism-based. Set-up: dose 54 mg/kg, route intraperitoneal. The note with it: in vivo. The procedure, abridged:
as §1

Series [11] deals with Mus musculus. Nature of the series: Toxicity in female CDF1 mouse allografted with mouse P388 cells assessed as animal survival at 27 mg/kg, ip administered daily for 9 days as saline with Tween-80 solution starting 24 hrs after tumor inoculation. The note with it: in vivo. The series is classed as organism-based. Set-up: dose 27 mg/kg, route intraperitoneal. In short, it runs like this: as §1

Series [12] concerns P388. Description: Antitumor activity against mouse P388 cells allografted in female CDF1 mouse assessed as disease cures by measuring 30-days host survival at 13.5 mg/kg, ip administered daily for 9 days as saline with Tween-80 solution starting 24 hrs after tumor inoculation relative to control. Format: functional. The note with it: route intraperitoneal. In short, it runs like this: as §2

The test system of series [13] is P388. Nature of the series: Antitumor activity against mouse P388 cells allografted in female CDF1 mouse assessed as change in body weight at 400 mg/kg, ip administered daily for 9 days as saline with Tween-80 solution starting 24 hrs after tumor inoculation. Format: functional. The note with it: route intraperitoneal. In short, it runs like this: as §3
Series [14] relates to P388. Description: Antitumor activity against mouse P388 cells allografted in female CDF1 mouse assessed as disease cures by measuring 30-days host survival at 100 mg/kg, ip administered daily for 9 days as saline with Tween-80 solution starting 24 hrs after tumor inoculation relative to control. Format: functional. Conditions: route intraperitoneal. The procedure, abridged:
as §2

Series [15] concerns P388. Description: Antitumor activity against mouse P388 cells allografted in female CDF1 mouse assessed as change in body weight at 27 mg/kg, ip administered daily for 9 days as saline with Tween-80 solution starting 24 hrs after tumor inoculation. Format: functional. Conditions: route intraperitoneal. The procedure, abridged: as §3
In series [16] the test system is P388. Nature of the series: Antitumor activity against mouse P388 cells allografted in female CDF1 mouse assessed as change in body weight at 100 mg/kg, ip administered daily for 9 days as saline with Tween-80 solution starting 24 hrs after tumor inoculation. Format: functional. The note with it: route intraperitoneal. The procedure, abridged:
as §3

In series [17] the test system is P388. Description: Antitumor activity against mouse P388 cells allografted in female CDF1 mouse assessed as disease cures by measuring 30-days host survival at 54 mg/kg, ip administered daily for 9 days as saline with Tween-80 solution starting 24 hrs after tumor inoculation relative to control. The note with it: route intraperitoneal. The series is classed as functional. The procedure, abridged: as §2

Series [18] deals with P388. Description: Antitumor activity against mouse P388 cells allografted in female CDF1 mouse assessed as change in body weight at 54 mg/kg, ip administered daily for 9 days as saline with Tween-80 solution starting 24 hrs after tumor inoculation. Format: functional. The note with it: route intraperitoneal. The procedure, abridged: as §3

One may read the T/C as the result in the treated group divided by that in the control group, in per cent. `OCc1c(CO)c(-c2ccc(Cl)c(Cl)c2)n2c1CCC2`: the Activity result in series [1] is listed as “Non-toxic”; in series [3], “Non-toxic”; in series [4], “Non-toxic”; in series [5] it was “Non-toxic”; in series [7], 0 g; in series [8] it was -0.9 g. Further, the Activity entry is reported as “Non-toxic” in series [10]; “Non-toxic” in series [11]; -1 g in series [13]; -0.3 g in [15]; 0.5 g in series [16]; -0.6 g in series [18]. The T/C in series [2] stood at 127%; in series [6] it was 109%; in [9] it was 116%; in series [12] it was 107%; in series [14] it was 116%; in [17], 109%.
